This is an account of results in ChEMBL document CHEMBL1124575, “Water-soluble third generation antitumor platinum complexes, [2,2-bis (aminomethyl)-1,3-propanediol-N,N']-[1,1-cyclobutanedicarboxylato (2-)-O,O']platinum(II) and [1,1-cyclobutanedicarboxylato(2-)-O,O'] [tetrahydro-4H-pyran-4,4-dimethanamine-N,N']platinum(II)” (J Med Chem, 1989).

The test system of data set [1] is B16. The data set can be described thus: Antitumor activity against murine tumor cells B16 in C57BC mice administered 12.5 mg/Kg intraperitoneally on days 1-9 relative to tumor inoculation. The format is functional. As to conditions: Mus musculus. In outline:
(§1)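 B16 melanoma in C57BC/6 mice, propagated per National Cancer Institute protocols. Drug given ip daily on days 1-9 after tumor inoculation, with observation for 60 days. Read-out is % increase in life span (ILS) over controls. ILS >25% counts as active. Treatment cutting ILS or body weight by >15% versus controls is rated toxic.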

Data set [2] deals with Colon 26. Nature of the data set: Antitumor activity against murine tumor cells Colon 26 in BALB / C mice administered 50 mg/Kg intraperitoneally on days 1,5, and 9 relative to tumor inoculation. The format is functional, cell-based. As to conditions: Mus musculus. Put shortly: (§2)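 Colon 26 carcinoma grown in Balb/C mice following National Cancer Institute protocols. Intraperitoneal dosing on days 1, 5 and 9 after tumor inoculation, with survival followed for 30 days. Activity is scored as % ILS over control mice, and ILS >25% is required. Toxicity is a >15% drop in ILS or body weight versus controls.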

Data set [3] relates to L1210. The data set can be described thus: Antitumor activity against murine tumor cells L1210 cisplatin resistant leukemia in BDF1 mice administered mg/Kg intraperitoneally on days 1,5, and 9 relative to tumor inoculation; Inactive. The format is functional. Conditions: Mus musculus. In outline: (§3)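 L1210, cisplatin-resistant L1210 and P388 leukemias implanted in BDF1 mice and maintained per National Cancer Institute protocols. Drug given ip on days 1, 5 and 9 after inoculation, with 30-day observation. The end point is % ILS versus controls, with >25% needed for activity. Reduction of ILS or body weight by >15% is rated toxic.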

Data set [4] has as its system L1210. The data set can be described thus: Antitumor activity against murine tumor cells L1210 in BDF1 mice administered 100 mg/kg intraperitoneally on days 1,5, and 9 relative to tumor inoculation. Also noted: dose 100 mg/kg. As to conditions: Mus musculus, at 100 mg/kg. The format is functional, organism-based. In outline: as §3
For data set [5], the system named is MX1. Nature of the data set: Percent tumor weight inhibition (TWI) in athymic mice at an optimal dose of 50 mg/kg in breast MX-1 cells. The format is functional, organism-based. Also noted: dose 50 mg/kg. As to conditions: Mus musculus.
Data set [6] deals with P388. Nature of the data set: Antitumor activity against murine tumor cells, P388 in BDF1 mice administered 100 mg/kg intraperitoneally on days 1,5, and 9 relative to tumor inoculation. The format is functional, organism-based. Conditions: Mus musculus, at 100 mg/kg. Also noted: dose 100 mg/kg. Put shortly:
as §3

In data set [7] the test system is Mus musculus. Nature of the data set: Percent tumor weight inhibition (TWI) in athymic mice at an optimal dose of 50 mg/kg in […] cells. The format is functional, organism-based. Also noted: dose 50 mg/kg.
For data set [8], the system named is B16. Nature of the data set: Antitumor activity against murine tumor cells B16 in C57BC mice administered 0.4 mg/kg intraperitoneally on days 1-9 relative to tumor inoculation. Also noted: dose 0.4 mg/kg. The format is functional, organism-based. As to conditions: Mus musculus, at 0.4 mg/kg. Put shortly: as §1
The test system of data set [9] is Colon 26. Nature of the data set: Antitumor activity against murine tumor cells Colon 26 in BALB / C mice administered 1 mg/Kg intraperitoneally on days 1,5, and 9 relative to tumor inoculation. The format is functional. Conditions: Mus musculus. In outline: as §2
Data set [10] concerns L1210. Nature of the data set: Antitumor activity against murine tumor cells L1210 cisplatin resistant leukemia in BDF1 mice administered mg/Kg intraperitoneally on days 1,5, and 9 relative to tumor inoculation; In active. The format is functional. As to conditions: Mus musculus. Put shortly: as §3
The subject of data set [11] is L1210. Nature of the data set: Antitumor activity against murine tumor cells L1210 in BDF1 mice administered 6.2 mg/kg intraperitoneally on days 1,5, and 9 relative to tumor inoculation. The format is functional, organism-based. Also noted: dose 6.2 mg/kg. As to conditions: Mus musculus, at 6.2 mg/kg. Put shortly:
as §3

In data set [12] the test system is MX1. Nature of the data set: Percent tumor weight inhibition (TWI) in athymic mice at an optimal dose of 3 mg/kg in breast MX-1 cells. Also noted: dose 3 mg/kg. The format is functional, organism-based. Conditions: Mus musculus.
Data set [13] has as its system P388. The data set can be described thus: Antitumor activity against murine tumor cells, P388 in BDF1 mice administered 3 mg/kg intraperitoneally on days 1,5, and 9 relative to tumor inoculation. Also noted: dose 3 mg/kg. Conditions: Mus musculus, at 3 mg/kg. The format is functional, organism-based. Put shortly:
as §3

Data set [14] relates to Mus musculus. Nature of the data set: Percent tumor weight inhibition (TWI) in athymic mice at an optimal dose of 3 mg/kg in […] cells. The format is functional, organism-based. Also noted: dose 3 mg/kg.
Data set [15] can be described thus: Solubility in water. The format is physicochemical. Conditions: buffer.
In data set [16] the test system is B16. Nature of the data set: Antitumor activity against murine tumor cells B16 in C57BC mice administered 6 mg/kg intraperitoneally on days 1-9 relative to tumor inoculation. The format is functional, organism-based. Also noted: dose 6 mg/kg. As to conditions: Mus musculus, at 6 mg/kg. Put shortly:
as §1

Data set [17] relates to B16. Nature of the data set: Antitumor activity against murine tumor cells B16 in C57BC mice administered 0.2 mg/Kg intraperitoneally on days 1-9 relative to tumor inoculation. The format is functional. As to conditions: Mus musculus. In outline: as §1
In data set [18] the test system is B16. The data set can be described thus: Antitumor activity against murine tumor cells B16 in C57BC mice administered 0.4 mg/Kg intraperitoneally on days 1-9 relative to tumor inoculation. The format is functional. As to conditions: Mus musculus. In outline:
as §1

In data set [19] the test system is B16. Nature of the data set: Antitumor activity against murine tumor cells B16 in C57BC mice administered 1.5 mg/Kg intraperitoneally on days 1-9 relative to tumor inoculation. The format is functional. As to conditions: Mus musculus. In outline: as §1
Data set [20] concerns Colon 26. The data set can be described thus: Antitumor activity against murine tumor cells Colon 26 in BALB / C mice administered 3.1 mg/Kg intraperitoneally on days 1,5, and 9 relative to tumor inoculation. The format is functional. Conditions: Mus musculus. In outline:
as §2

Data set [21] concerns Colon 26. The data set can be described thus: Antitumor activity against murine tumor cells Colon 26 in BALB / C mice administered 0.8 mg/Kg intraperitoneally on days 1,5, and 9 relative to tumor inoculation. As to conditions: Mus musculus. The format is functional. In outline:
as §2

The test system of a further data set is M5076. Nature of the data set: Antitumor activity against murine tumor cells M5076 in BDF1 mice administered 3 mg/Kg intraperitoneally on days 1,5, and 9 relative to tumor inoculation. The format is functional. Conditions: Mus musculus.
For data set [22], the system named is L1210. Nature of the data set: Antitumor activity against murine tumor cells L1210 in BDF1 mice administered 1.5 mg/kg intraperitoneally on days 1,5, and 9 relative to tumor inoculation. Also noted: dose 1.5 mg/kg. As to conditions: Mus musculus, at 1.5 mg/kg. The format is functional, organism-based. In outline: as §3
Data set [23] deals with L1210. Nature of the data set: Antitumor activity against murine tumor cells L1210 in BDF1 mice administered 3.1 mg/kg intraperitoneally on days 1,5, and 9 relative to tumor inoculation. Conditions: Mus musculus, at 3.1 mg/kg. Also noted: dose 3.1 mg/kg. The format is functional, organism-based. In outline:
as §3

Data set [24] concerns P388. The data set can be described thus: Antitumor activity against murine tumor cells, P388 in BDF1 mice administered 3.2 mg/Kg intraperitoneally on days 1,5, and 9 relative to tumor inoculation. The format is functional. As to conditions: Mus musculus. Put shortly:
as §3

Data set [25] deals with P388. The data set can be described thus: Antitumor activity against murine tumor cells, P388 in BDF1 mice administered 6.2 mg/Kg intraperitoneally on days 1,5, and 9 relative to tumor inoculation. The format is functional. Conditions: Mus musculus. Put shortly:
as §3

Activity calls are given as the source filed them. The rule behind the calls is not given here.

For CARBOPLATIN, the Increase in the data set on B16 [1] was 43%; in the data set with Colon 26 [2], 85%; with L1210 [4], 35%; with P388 [6], 144%. Also, the Increase result with L1210 [3] was “inactive”. The figures for the TWI in the data set on MX1 [5] and with Mus musculus [7] were 90% and 200%, respectively.

Turning to CISPLATIN, the Increase in the data set with B16 [8] was determined as 36%; in the data set on Colon 26 [9] it was 47%; in the data set on L1210 [11] it was 96%; with P388 [13] it was 140%. For the same substance, in the data set with L1210 [10], the Increase result was “inactive”. For the same substance, the values for the TWI in the data set with MX1 [12] and with Mus musculus [14] were 86% and 200%, respectively.

In turn, “cis-Diamminedichloroplatinum (II) complex [listing 1 of 3 here]” returned a S in [15] of 0.3 mg/mL.

“cis-Diamminedichloroplatinum (II) complex [listing 2 of 3 here]”: the S in data set [15] turned out to be 1 mg/mL.

Regarding “cis-Diamminedichloroplatinum (II) complex [listing 3 of 3 here]”, the Increase was 53% with B16 [16]; 43% in the data set with B16 [17]; 43% in the data set with B16 [18]; 36% in the data set with B16 [19]; 59% with Colon 26 [20]; 39% in the data set with Colon 26 [21]. In addition, the Increase amounted to 128% with M5076; 38% in the data set on L1210 [22]; 39% in the data set with L1210 [23]; 50% in the data set with L1210 [11]; 173% in the data set on P388 [24]; 136% in the data set with P388 [25].
